Measured values taken from ChEMBL document CHEMBL1132600.

Target: T1, Fatty-acid amide hydrolase 1 (Rattus norvegicus) (UniProt P97612)
T1 sequence (whole entry): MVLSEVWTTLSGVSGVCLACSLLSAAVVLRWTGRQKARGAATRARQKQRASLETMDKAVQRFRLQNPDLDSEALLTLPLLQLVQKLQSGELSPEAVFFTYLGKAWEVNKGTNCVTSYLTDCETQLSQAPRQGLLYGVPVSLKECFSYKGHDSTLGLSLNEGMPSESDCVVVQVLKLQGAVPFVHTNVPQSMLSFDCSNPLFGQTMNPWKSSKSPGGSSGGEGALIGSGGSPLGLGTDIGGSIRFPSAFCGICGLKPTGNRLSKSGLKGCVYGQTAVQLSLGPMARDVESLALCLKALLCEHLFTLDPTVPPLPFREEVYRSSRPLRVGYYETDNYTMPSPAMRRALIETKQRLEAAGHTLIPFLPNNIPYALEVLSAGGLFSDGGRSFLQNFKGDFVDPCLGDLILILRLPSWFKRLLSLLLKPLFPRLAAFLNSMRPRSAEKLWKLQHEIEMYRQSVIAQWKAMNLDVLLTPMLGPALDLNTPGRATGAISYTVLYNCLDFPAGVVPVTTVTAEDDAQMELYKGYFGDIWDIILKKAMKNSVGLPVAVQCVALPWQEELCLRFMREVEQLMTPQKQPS
Test: Tested for hydrolysis by rat brain microsomal anandamide amidohydrolase (AAH).
Summary of the method: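 Substrate at 100 μM (final) with 150 μg rat brain microsomal protein in 50 mM Tris·HCl, 1 mM EDTA, 0.1% BSA, pH 7.4, 37 °C, 15 min with shaking. Stopped with acetonitrile. Products quantified by RP-HPLC: arachidonic acid at 204 nm, or ethanolamine-type amine by OPA precolumn derivatization at 230 nm. Substrate-free blank subtracted. Four experiments in duplicate.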

SMILES	Rate of hydrolysis (nM min-1 mg-1)	Relative rate of hydrolysis [%]
CCCCC/C=C\C/C=C\C/C=C\C/C=C\CCCC(=O)OCC(O)CO (stereo not drawn)	3.43	264
CCCCC/C=C\C/C=C\CCCCCCCC(=O)N[C@@H](C)CO	0.27	20.5
CCCCC/C=C\C/C=C\C/C=C\C/C=C\CCCC(=O)NC1CCC(O)CC1 (stereo not drawn)	0.299	2
CCCCC/C=C\C/C=C\C/C=C\C/C=C\CCCC(=O)NC(C)(C)C	0.022	1.8
CCCCC/C=C\C/C=C\C/C=C\C/C=C\CCCC(=O)Nc1ccccc1O	2.51	193
CCCCCCCC/C=C\CCCCCCCC(=O)NCCO	0.79	61.1
CCCCC/C=C\C/C=C\C/C=C\C/C=C\CCCC(=O)NC[C@@H](C)O	1.58	121
CCCCC/C=C\C/C=C\C/C=C\C/C=C\CCCC(N)=O	2.85	219
CCCCC/C=C\C/C=C\C/C=C\C/C=C\CCCC(=O)OC(CO)CO	3.27	251
CCCCCCCCCCCCCCCCCC(=O)NCCO	0.2	15
CCCCC/C=C\C/C=C\C/C=C\C/C=C\CCCC(=O)N(CCO)CCO	0	
CCCCC/C=C\C/C=C\C/C=C\C/C=C\CCCC(=O)NCCF	1.65	127
CCCCC/C=C\C/C=C\C/C=C\C/C=C\CCCC(=O)NCC(C)C	0.025	2
CCCCC/C=C\C/C=C\C/C=C\C/C=C\CCCC(=O)Nc1cccc(O)c1	1.98	152
CCCCC/C=C\C/C=C\C/C=C\C/C=C\CCCC(=O)N[C@@H](C)CC	0.082	6.3
CCCCC/C=C\C/C=C\C/C=C\C/C=C\CCCC(=O)Nc1ccc(CO)cc1	0	0
CCCCC/C=C\C/C=C\C/C=C\C/C=C\CCCC(=O)N[C@@H](C)CO	0.299	
CCCCC/C=C\C/C=C\C/C=C\C/C=C\CCCC(=O)N[C@H](C)CC	0	0
CCCCC/C=C\C/C=C\CCCCCCCC(=O)NCCO	0.98	
CCCCC/C=C\C/C=C\C/C=C\C/C=C\CCCC(=O)NCCO	1.3	
CCCCC/C=C\C/C=C\C/C=C\C/C=C\CCCC(=O)N[C@H](C)CO	0.03	
CCCCC/C=C\C/C=C\C/C=C\C/C=C\CCCC(=O)NC(C)(C)CO	0.056	4.3
CCCCC/C=C\C/C=C\C/C=C\C/C=C\CCCC(=O)Nc1ccc(O)cc1	0.208	16
CCCCC/C=C\C/C=C\C/C=C\C/C=C\CCC(C)(C)C(=O)NCCO	0.0094	0.7
CCCCC/C=C\C/C=C\C/C=C\C/C=C\CCCC(=O)N(C)CCO	0	0
CCCCCCCC/C=C\CCCCCCCC(=O)N[C@@H](C)CO	0.47	3.6
CCCCC/C=C\C/C=C\C/C=C\C/C=C\CCCC(=O)NC[C@H](C)O	0.273	21

Tested on: not listed separately
Test: Ratio of Vmax value and Km value of the compound.
Summary of the method: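 Sprague–Dawley rat brain microsomes (105000g pellet) at 0.3 mg/mL protein, 37 °C, pH 7.4, BSA as carrier. Varied substrate concentrations, sampled at least four times within the linear initial range. Arachidonic acid formed measured by RP-HPLC (UV 204 nm, calibration curve). Initial velocity vs substrate concentration fitted to Michaelis–Menten.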

SMILES	Vmax / Km (ml min-1 kg-1)	Vmax / Km (ml min-1 mg-1)
CCCCC/C=C\C/C=C\C/C=C\C/C=C\CCCC(=O)Nc1ccccc1O	0.43	
CCCCC/C=C\C/C=C\C/C=C\C/C=C\CCCC(N)=O		1.24
CCCCC/C=C\C/C=C\C/C=C\C/C=C\CCCC(=O)N[C@@H](C)CO	0.049	
CCCCC/C=C\C/C=C\C/C=C\C/C=C\CCCC(=O)N[C@H](C)CO	0.011	
